# Measured values: ChEMBL document CHEMBL2150942, “Synthesis and antibacterial activity of novel 1,3-diphenyl-1H-pyrazoles functionalized with phenylalanine-derived rhodanines” (Eur J Med Chem, 2012)
# Assays:
# Staphylococcus aureus [1] = test: Antibacterial activity against Staphylococcus aureus KCTC 503 after 20 hrs by two fold serial dilution assay; type: functional; conditions: KCTC 503, 20 h
# Staphylococcus aureus [2] = test: Antibacterial activity against Staphylococcus aureus RN4220 after 20 hrs by two fold serial dilution assay; type: functional; conditions: RN4220, 20 h
# Escherichia coli [3] = test: Antibacterial activity against Escherichia coli CCARM 1924 after 20 hrs by two fold serial dilution assay; type: functional; conditions: CCARM 1924, 20 h
# Escherichia coli [4] = test: Antibacterial activity against Escherichia coli CCARM 1356 after 20 hrs by two fold serial dilution assay; type: functional; conditions: CCARM 1356, 20 h
# Staphylococcus aureus [5] = test: Antibacterial activity against methicillin-resistant Staphylococcus aureus CCARM 3167 after 20 hrs by two fold serial dilution assay; type: functional; conditions: CCARM 3167, 20 h
# Staphylococcus aureus [6] = test: Antibacterial activity against methicillin-resistant Staphylococcus aureus CCARM 3506 after 20 hrs by two fold serial dilution assay; type: functional; conditions: CCARM 3506, 20 h
# Staphylococcus aureus [7] = test: Antibacterial activity against quinolone-resistant Staphylococcus aureus CCARM 3505 after 20 hrs by two fold serial dilution assay; type: functional; conditions: CCARM 3505, 20 h
# Staphylococcus aureus [8] = test: Antibacterial activity against quinolone-resistant Staphylococcus aureus CCARM 3519 after 20 hrs by two fold serial dilution assay; type: functional; conditions: CCARM 3519, 20 h
# Staphylococcus aureus [9] = test: Ratio of norfloxacin MIC to compound MIC for methicillin-resistant Staphylococcus aureus CCARM 3167; type: functional
# Staphylococcus aureus [10] = test: Ratio of norfloxacin MIC to compound MIC for methicillin-resistant Staphylococcus aureus CCARM 3506; type: functional
# HeLa [11] = test: Cytotoxicity against human HeLa cells after 48 hrs by MTT assay; type: cell-based
# Procedure, shortened: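 HeLa cells grown in DMEM with 10% FBS and penicillin-streptomycin at 37 °C in 5% CO₂, passaged three times. About 1 × 10⁴ cells/well were seeded and attached overnight, then given a range of compound concentrations for 48 h. MTT (5 mg/ml stock) was added for 4 h, formazan dissolved in DMSO, and OD read at 570 nm. Run four times; IC50 was the concentration giving 50% growth inhibition.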
# HeLa [12] = test: Cytotoxicity against human HeLa cells assessed as decrease in cell viability at 1 ug/mL after 48 hrs by MTT assay; type: cell-based
# Procedure, shortened: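 HeLa cells (DMEM, 10% FBS, antibiotics, 37 °C, 5% CO₂) were seeded at about 1 × 10⁴ cells/well, left overnight, then exposed to compound for 48 h. Viability was read by MTT (5 mg/ml stock, 4 h), with formazan dissolved in DMSO and absorbance taken at 570 nm. Assay performed four times.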
SMILES,MIC (Staphylococcus aureus [1]) [µg/mL],MIC (Staphylococcus aureus [2]) [µg/mL],MIC (Escherichia coli [3]) [µg/mL],MIC (Escherichia coli [4]) [µg/mL],MIC (Staphylococcus aureus [5]) [µg/mL],MIC (Staphylococcus aureus [6]) [µg/mL],MIC (Staphylococcus aureus [7]) [µg/mL],MIC (Staphylococcus aureus [8]) [µg/mL],Ratio (Staphylococcus aureus [9]),Ratio (Staphylococcus aureus [10]),IC50 (HeLa [11]) [µg/mL],Activity (HeLa [12])
O=C(O)[C@@H](Cc1ccccc1)N1C(=O)/C(=C/c2cn(-c3ccccc3)nc2-c2ccccc2Cl)SC1=S,2,2,> 64,> 64,1,1,2,1,8,4,30.2,Non-toxic
COc1cccc(-c2nn(-c3ccccc3)cc2/C=C2\SC(=S)N([C@H](Cc3ccccc3)C(=O)O)C2=O)c1,16,4,> 64,> 64,16,16,16,16,–,–,–,–
O=C(O)[C@@H](Cc1ccccc1)N1C(=O)/C(=C/c2cn(-c3ccccc3)nc2-c2ccc([N+](=O)[O-])cc2)SC1=S,16,4,> 64,> 64,1,1,1,1,8,4,–,–
O=C(O)[C@@H](Cc1ccccc1)N1C(=O)/C(=C/c2cn(-c3ccccc3)nc2-c2ccccc2F)SC1=S,16,4,> 64,> 64,4,4,2,4,–,–,–,–
Cc1onc(-c2ccccc2)c1C(=O)N[C@@H]1C(=O)N2[C@@H]1SC(C)(C)[C@@H]2C(=O)O [OXACILLIN],1,1,> 64,> 64,> 64,> 64,1,1,–,–,–,–
COc1ccc(-c2nn(-c3ccccc3)cc2/C=C2\SC(=S)N([C@H](Cc3ccccc3)C(=O)O)C2=O)cc1,16,4,> 64,> 64,4,4,4,8,–,–,–,–
O=C(O)[C@@H](Cc1ccccc1)N1C(=O)/C(=C/c2cn(-c3ccccc3)nc2-c2ccc(Cl)cc2)SC1=S,2,2,> 64,> 64,2,2,2,2,–,–,–,–
Cc1ccc(-c2nn(-c3ccccc3)cc2/C=C2\SC(=S)N([C@H](Cc3ccccc3)C(=O)O)C2=O)cc1,1,2,> 64,> 64,1,1,1,1,8,4,20.2,Non-toxic
O=C(O)[C@@H](Cc1ccccc1)N1C(=O)/C(=C/c2cn(-c3ccccc3)nc2-c2ccc(Cl)cc2Cl)SC1=S,2,2,> 64,> 64,1,1,2,1,8,4,–,–
CCn1cc(C(=O)O)c(=O)c2cc(F)c(N3CCNCC3)cc21 [NORFLOXACIN],2,2,16,16,8,4,> 64,> 64,–,–,–,–
O=C(O)[C@@H](Cc1ccccc1)N1C(=O)/C(=C/c2cn(-c3ccccc3)nc2-c2cccc(Br)c2)SC1=S,8,2,> 64,> 64,4,4,4,4,–,–,–,–
O=C(O)[C@@H](Cc1ccccc1)N1C(=O)/C(=C/c2cn(-c3ccccc3)nc2-c2ccc(Br)cc2)SC1=S,16,4,> 64,> 64,1,1,1,16,8,4,–,–
Cc1ccc(-c2nn(-c3ccccc3)cc2/C=C2\SC(=S)N([C@H](Cc3ccccc3)C(=O)O)C2=O)c(C)c1,2,2,> 64,> 64,2,2,2,1,–,–,–,–
O=C(O)[C@@H](Cc1ccccc1)N1C(=O)/C(=C/c2cn(-c3ccccc3)nc2-c2ccc(F)cc2)SC1=S,16,4,> 64,> 64,1,1,1,1,8,4,–,–
O=C(O)[C@@H](Cc1ccccc1)N1C(=O)/C(=C/c2cn(-c3ccccc3)nc2-c2ccc3ccccc3c2)SC1=S,16,2,> 64,> 64,16,16,16,16,–,–,–,–
O=C(O)[C@@H](Cc1ccccc1)N1C(=O)/C(=C/c2cn(-c3ccccc3)nc2-c2ccccc2)SC1=S,8,2,> 64,> 64,4,4,4,4,–,–,–,–
COc1ccccc1-c1nn(-c2ccccc2)cc1/C=C1\SC(=S)N([C@H](Cc2ccccc2)C(=O)O)C1=O,16,2,> 64,> 64,16,16,16,16,–,–,–,–
